In ChEMBL document CHEMBL4190246, “Phytochemical Studies on Two Australian Anigozanthos Plant Species” (J Nat Prod, 2017):
Calls of active or inactive are those of the source. The rule behind the calls is not given here.

Key:
Format in all cases: functional, organism-based
[1] = tested on: Staphylococcus aureus; experiment: Antimicrobial activity against methicillin-resistant Staphylococcus aureus ATCC 43300 at 32 ug/ml after 18 hrs
Procedure, shortened: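 Single-concentration screen (COADD): samples dissolved in DMSO at 10 mg/mL stock, plated in duplicate; overnight culture in cation-adjusted Mueller Hinton broth at 37 °C added to 5 × 10^5 CFU/mL, final 32 μg/mL. Incubated 37 °C. Read-out absorbance 600 nm; percent growth inhibition versus media-only and untreated-cell controls on the same plate; significance by Z-score from sample wells.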

[2] = tested on: Escherichia coli; experiment: Antimicrobial activity against Escherichia coli ATCC 25922 at 32 ug/ml after 18 hrs
Procedure, shortened: (§1)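 Single-concentration screen: samples from 10 mg/mL DMSO stocks, duplicate wells; overnight culture in cation-adjusted Mueller Hinton broth at 37 °C, added to 5 × 10^5 CFU/mL, final compound 32 μg/mL; 37 °C, 18 h. Growth read as absorbance at 600 nm; percent inhibition against media-only and untreated-cell controls on the same plate, significance by Z-score.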

[3] = tested on: Klebsiella pneumoniae; experiment: Antimicrobial activity against Klebsiella pneumoniae ATCC 700603 at 32 ug/ml after 18 hrs; procedure, shortened: as §1
[4] = tested on: Pseudomonas aeruginosa; experiment: Antimicrobial activity against Pseudomonas aeruginosa ATCC 27853 at 32 ug/ml after 18 hrs; procedure, shortened: as §1
[5] = tested on: Acinetobacter baumannii; experiment: Antimicrobial activity against Acinetobacter baumannii ATCC 19606 at 32 ug/ml after 18 hrs; conditions: ATCC 19606 = CIP 70.34 = JCM 6841; procedure, shortened: as §1
[6] = tested on: Candida albicans; experiment: Antimicrobial activity against Candida albicans ATCC 90028 at 32 ug/ml after 24 hrs by resazurin dye based assay
Procedure, shortened: (§2)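 Fungi grown 3 days on yeast extract–peptone dextrose agar at 30 °C, then diluted in yeast nitrogen base broth to 2.5 × 10^5 CFU/mL. Samples from 10 mg/mL DMSO stocks, duplicate wells, final 32 μg/mL; 35 °C, 24 h. Resazurin added (0.001% final), 2 h more at 35 °C, absorbance at 530 nm. Percent inhibition against on-plate controls; Z-scores.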

[7] = tested on: Cryptococcus neoformans; experiment: Antimicrobial activity against Cryptococcus neoformans ATCC 208821 at 32 ug/ml after 24 hrs by resazurin dye based assay; procedure, shortened: as §2
[8] = tested on: Acinetobacter baumannii; experiment: Antimicrobial activity against Acinetobacter baumannii ATCC 19606 at 52.4 uM after 18 hrs; conditions: ATCC 19606 = CIP 70.34 = JCM 6841; procedure, shortened: as §1
[9] = tested on: Acinetobacter baumannii; experiment: Antimicrobial activity against Acinetobacter baumannii ATCC 19606 at 53.9 uM after 18 hrs; conditions: ATCC 19606 = CIP 70.34 = JCM 6841; procedure, shortened: as §1
[10] = tested on: Acinetobacter baumannii; experiment: Antimicrobial activity against Acinetobacter baumannii ATCC 19606 at 94.9 uM after 18 hrs; conditions: ATCC 19606 = CIP 70.34 = JCM 6841; procedure, shortened: as §1

SMILES	Activity [1]	Activity [2]	Activity [3]	Activity [4]	Activity [5]	Activity [6]	Activity [7]	Activity [8]	Activity [9]	Activity [10]
O=c1c(O[C@@H]2O[C@H](CO)[C@@H](O)[C@H](O)[C@H]2O)c(-c2ccc(O)c(O)c2)oc2cc(O)cc(O)c12	inactive	inactive	inactive	inactive	inactive	inactive	inactive			
O=C(O)[C@H]1O[C@@H](Oc2cc(O)c3c(=O)cc(-c4ccc(O)cc4)oc3c2)[C@H](O)[C@@H](O)[C@@H]1O	inactive	inactive	inactive	inactive	inactive	inactive	inactive			
O=C(/C=C/c1ccc(O)cc1)OC[C@H]1O[C@@H](Oc2c(-c3ccc(O)c(O)c3)oc3cc(O)cc(O)c3c2=O)[C@H](O)[C@@H](O)[C@@H]1O	inactive	inactive	inactive	inactive	inactive	inactive	inactive			
C[C@@H]1O[C@@H](OC[C@H]2O[C@@H](Oc3cc4c(O)cc(O)cc4[o+]c3-c3ccc(O)c(O)c3)[C@H](O)[C@@H](O)[C@@H]2O)[C@H](O)[C@H](O)[C@H]1O	inactive	inactive	inactive	inactive		inactive	inactive	Active		
O=C(/C=C/c1ccc(O)cc1)OC[C@H]1O[C@@H](Oc2c(-c3ccc(O)cc3)oc3cc(O)cc(O)c3c2=O)[C@H](O)[C@@H](O)[C@@H]1O	inactive	inactive	inactive	inactive	inactive	inactive	inactive			
C[C@@H]1O[C@@H](OC[C@H]2O[C@@H](Oc3c(-c4ccc(O)c(O)c4)oc4cc(O)cc(O)c4c3=O)[C@H](O)[C@@H](O)[C@@H]2O)[C@H](O)[C@H](O)[C@H]1O	inactive	inactive	inactive	inactive	inactive	inactive	inactive			
O=C(/C=C/c1ccc(O)cc1)O[C@H]1[C@H](O)[C@@H](O)[C@H](Oc2cc(O)c(O)c(C(=O)/C=C/c3ccc(O)cc3)c2)O[C@@H]1CO	inactive	inactive	inactive	inactive	inactive	inactive	inactive			
C[C@@H]1O[C@@H](OC[C@H]2O[C@@H](Oc3c(-c4ccc(O)cc4)oc4cc(O)cc(O)c4c3=O)[C@H](O)[C@@H](O)[C@@H]2O)[C@H](O)[C@H](O)[C@H]1O	inactive	inactive	inactive	inactive		inactive	inactive		Active	
O=c1cc(-c2ccc(O)c(O)c2)oc2cc(O[C@@H]3O[C@H](CO)[C@@H](O)[C@H](O)[C@H]3O)cc(O)c12	inactive	inactive	inactive	inactive	inactive	inactive	inactive			
NC(CCCC(OC(=O)/C=C/c1ccc(O)cc1)C(=O)O)C(=O)O (stereo unspecified)	inactive	inactive	inactive	inactive		inactive	inactive			Active
O=c1c(O)c(-c2ccc(O)cc2)oc2cc(O)cc(O)c12	inactive	inactive	inactive	inactive	inactive	inactive	inactive			
O=C1c2c(O)cc(O)cc2O[C@H](c2ccc(O)c(O)c2)[C@H]1O	inactive	inactive	inactive	inactive	inactive	inactive	inactive			
O=C(/C=C/c1ccc(O)cc1)OC[C@H]1O[C@@H](Oc2cc3c(O)cc(O)cc3[o+]c2-c2ccc(O)c(O)c2)[C@H](O)[C@@H](O)[C@@H]1O	inactive	inactive	inactive	inactive	inactive	inactive	inactive			
